What was measured:
Type in all cases: functional
[1] = test system: CCRF-CEM; test: Anticancer activity against human CCRF-CEM cells after 48 hrs
Outline: (§1)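 NCI Drug Evaluation Branch 60-cell-line screen across leukemia, melanoma, lung, colon, CNS, ovarian, renal, prostate and breast panels. The incubation period is 48 h. Parameters are derived from dose–response data: GI50 is the concentration giving 50% decrease in net growth, TGI is total growth inhibition, and LC50 is net 50% loss of initial cells. Values beyond the tested range are reported as greater or less than the maximum or minimum concentration.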

[2] = test system: HL-60(TB); test: Anticancer activity against human HL-60(TB) cells after 48 hrs; conditions: HL-60, 48 h
Outline: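 NCI 60-cell-line panel protocol: cells exposed to compound for 48 h. Initial one-dose screen at 10⁻⁵ M. GI50 = concentration giving 50% decrease in net cell growth. TGI = concentration giving total growth inhibition. LC50 = concentration giving net 50% loss of initial cells at the end of incubation. A value not reached or exceeded is reported as greater or less than the highest or lowest concentration tested.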

[3] = test system: K562; test: Anticancer activity against human K562 cells after 48 hrs; conditions: K562, 48 h; outline: as §1
[4] = test system: SR; test: Anticancer activity against human SR cells after 48 hrs
Outline: (§2)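 NCI 60-line panel protocol with a 48 h incubation. Per line: GI50 = concentration giving 50% decrease in net cell growth; TGI = total growth inhibition; LC50 = net 50% loss of initial cells. When the level was not reached or was exceeded, the value is given as greater or less than the highest or lowest concentration tested.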

[5] = test system: A549; test: Anticancer activity against human A549 cells after 48 hrs; conditions: A549, 48 h; outline: as §1
[6] = test system: NCI-H23; test: Anticancer activity against human NCI-H23 cells after 48 hrs; conditions: NCI-H23, 48 h; outline: as §2
[7] = test system: NCI-H460; test: Anticancer activity against human NCI-H460 cells after 48 hrs; conditions: NCI-H460, 48 h; outline: as §2
[8] = test system: NCI-H522; test: Anticancer activity against human NCI-H522 cells after 48 hrs; conditions: NCI-H522, 48 h; outline: as §2
[9] = test system: HCC 2998; test: Anticancer activity against human HCC2998 cells after 48 hrs; conditions: HCC 2998, 48 h; outline: as §1
[10] = test system: HCT-116; test: Anticancer activity against human HCT116 cells after 48 hrs; conditions: HCT-116, 48 h; outline: as §1
[11] = test system: HT-29; test: Anticancer activity against human HT-29 cells after 48 hrs; conditions: HT-29, 48 h; outline: as §1
[12] = test system: KM12; test: Anticancer activity against human KM12 cells after 48 hrs; conditions: KM12, 48 h; outline: as §1
[13] = test system: SW-620; test: Anticancer activity against human SW620 cells after 48 hrs; conditions: SW-620, 48 h; outline: as §2
[14] = test system: SF-295; test: Anticancer activity against human SF295 cells after 48 hrs; conditions: SF-295, 48 h; outline: as §2
[15] = test system: U-251; test: Anticancer activity against human U251 cells after 48 hrs; conditions: U-251, 48 h
Outline: (§3)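 NCI ~60 human tumour cell line panel with a 48 h incubation. GI50 is the concentration giving a 50% fall in net growth, TGI gives total growth inhibition, and LC50 gives a net 50% loss of initial cells. An effect not reached or exceeded is reported as greater or less than the highest or lowest concentration tested.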

[16] = test system: LOX IMVI; test: Anticancer activity against human LOXIMVI cells after 48 hrs; outline: as §1
[17] = test system: M14; test: Anticancer activity against human M14 cells after 48 hrs; conditions: M14, 48 h; outline: as §1
[18] = test system: MDA-MB-435; test: Anticancer activity against human MDA-MB-435 cells after 48 hrs; conditions: MDA-MB-435, 48 h; outline: as §1
[19] = test system: UACC-62; test: Anticancer activity against human UACC62 cells after 48 hrs; conditions: UACC-62, 48 h; outline: as §3
[20] = test system: OVCAR-4; test: Anticancer activity against human OVCAR4 cells after 48 hrs; conditions: OVCAR-4, 48 h; outline: as §2
[21] = test system: OVCAR-8; test: Anticancer activity against human OVCAR8 cells after 48 hrs; conditions: OVCAR-8, 48 h; outline: as §2
[22] = test system: SK-OV-3; test: Anticancer activity against human SKOV3 cells after 48 hrs; conditions: SK-OV-3, 48 h; outline: as §2
[23] = test system: RXF 393; test: Anticancer activity against human RXF393 cells after 48 hrs; conditions: RXF 393, 48 h; outline: as §2
[24] = test system: SN12C; test: Anticancer activity against human SN12C cells after 48 hrs; outline: as §2
[25] = test system: UO-31; test: Anticancer activity against human UO31 cells after 48 hrs; conditions: UO-31, 48 h; outline: as §3
[26] = test system: DU-145; test: Anticancer activity against human DU145 cells after 48 hrs; conditions: DU-145, 48 h; outline: as §1
[27] = test system: MCF7; test: Anticancer activity against human MCF7 cells after 48 hrs; conditions: MCF7, 48 h; outline: as §1
[28] = test system: MDA-MB-231; test: Anticancer activity against human MDA-MB-231 cells after 48 hrs; conditions: MDA-MB-231, 48 h; outline: as §1
[29] = Anticancer activity against human Hs 578T cells after 48 hrs; outline: as §1
[30] = test system: BT-549; test: Anticancer activity against human BT549 cells after 48 hrs; conditions: BT-549, 48 h; outline: as §1
[31] = read-out: LC50 (the source's name)

Q: What does the source list for `Cc1cc(O)c(C2=NN(c3ccc(S(N)(=O)=O)cc3)C(c3ccccc3Cl)C2)cc1Cl` (stereo not given)?
A: GI50 [1]: 4.81 µM; LC50 (concentration causing net 50% loss of initial cells) [1]: > 100 µM; TGI [1]: > 100 µM; GI50 [2]: 3.44 µM; LC50 [2]: > 100 µM; TGI [2]: 100 µM; GI50 [3]: 3.26 µM; LC50 (concentration killing 50% of initial cells) [3]: > 100 µM; GI50 [4]: 2.97 µM; LC50 (concentration killing 50% of initial cells) [4]: > 100 µM; GI50 [5]: 3.82 µM; LC50 (net 50% loss of initial cells) [5]: > 100 µM; TGI [5]: 19.3 µM; GI50 [6]: 1.79 µM; LC50 (concentration killing 50% of initial cells) [6]: 7.13 µM; TGI [6]: 3.58 µM; GI50 [7]: 2.16 µM; LC50 (50% lethal concentration) [7]: 8.21 µM; TGI [7]: 4.21 µM; GI50 [8]: 1.89 µM; LC50 (concentration killing 50% of initial cells) [8]: 8.33 µM; TGI [8]: 3.97 µM; GI50 [9]: 2.1 µM; LC50 (net 50% loss of initial cells) [9]: 7.3 µM; TGI [9]: 3.91 µM; GI50 [10]: 1.76 µM; TGI [10]: 3.15 µM; CC50 [10, 31]: 5.61 µM; GI50 [11]: 1.92 µM; TGI [11]: 3.63 µM; CC50 [11, 31]: 6.83 µM; GI50 [12]: 1.98 µM; TGI [12]: 3.66 µM; GI50 [13]: 1.97 µM; TGI [13]: 4.1 µM; GI50 [14]: 1.59 µM; LC50 (concentration giving net 50% loss of initial cells) [14]: 6.34 µM; TGI [14]: 3.18 µM; GI50 [15]: 2.25 µM; TGI [15]: 5.02 µM; CC50 [15, 31]: 36.9 µM; GI50 [16]: 1.78 µM; TGI [16]: 3.21 µM; CC50 [16, 31]: 5.8 µM; GI50 [17]: 1.85 µM; TGI [17]: 3.43 µM; CC50 [17, 31]: 6.39 µM; GI50 [18]: 1.85 µM; TGI [18]: 3.92 µM; CC50 [18, 31]: 8.32 µM; GI50 [19]: 3.71 µM; LC50 [19]: 43.4 µM; TGI [19]: 14.4 µM; GI50 [20]: 2.73 µM; LC50 [20]: 40 µM; TGI [20]: 8.48 µM; GI50 [21]: 2.94 µM; TGI [21]: 11.2 µM; CC50 [21, 31]: > 100 µM; GI50 [22]: 3.63 µM; TGI [22]: 10.4 µM; CC50 [22, 31]: 32.3 µM; GI50 [23]: 3.09 µM; LC50 [23]: > 100 µM; TGI [23]: 8.22 µM; GI50 [24]: 2.55 µM; LC50 [24]: 29.4 µM; TGI [24]: 6.32 µM; GI50 [25]: 2.66 µM; TGI [25]: 16.2 µM; CC50 [25, 31]: 48 µM; GI50 [26]: 2.01 µM; LC50 (concentration causing net 50% loss of initial cells) [26]: 7.35 µM; TGI [26]: 3.85 µM; GI50 [27]: 1.75 µM; LC50 [27]: 6.35 µM; TGI [27]: 3.33 µM; GI50 [28]: 2.14 µM; TGI [28]: 4.52 µM; CC50 [28, 31]: 9.52 µM; GI50 [29]: 3.28 µM; CC50 [29, 31]: > 100 µM; GI50 [30]: 2.16 µM; TGI [30]: 4.74 µM; CC50 [30, 31]: 18.3 µM
